# HEK293 NFkB inh: inhibitors of the PMA/ionomycin-induced NF-kB reporter in HEK293 cells; HEK-293 NF-kB luciferase reporter, luminescence; 0.21% of 62,000 active; inhibition, % at 3 µM; AID 465;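 active means inhibition above the mean of all tested compounds plus 3 SD, cut at about 40% in these data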;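 further: 0% = stimulated DMSO wells and 100% = 10 µM reference inhibitor 5653914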
#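 System – HEK-293 cells with stable firefly luciferase reporter driven by four HIV NF-kB elements · Doses – one dose, 3 µM · Schedule – 1 h compound pre-incubation, 16 h PMA/ionomycin at 37 °C · Technique – luminescence from luciferase substrate reagent · Measure – percent inhibition normalized per plate to DMSO and reference-inhibitor controls · Replicates – tested once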
# MT1-MMP txn act: activates MT1-MMP transcription; 0.16% of 86,000 active; activation factor at 10 µM; HT1080 MT1-MMP promoter luciferase reporter, luminescence, overnight; active compounds read high; AID 750;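 active means activation factor of at least 2 for MT1-MMP transcription at 10 µM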
# Her2 expr inh: lowers expression of human Her2 kinase. P04626. SKBR-3 HER2 protein level, AlphaScreen, 18-24 h; active compounds read low. HER2 level % of control, % at 10 µM. 0.69% of 65,000 active. AID 645;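 active means HER2 level under 5% of the carrier-only control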;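 further: 100% = DMSO carrier and 0% = 500 nM PU-H71 HSP90 inhibitor; lower value means stronger loss of Her2 protein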
# JNK3 blocker: inhibitors of human JNK3 kinase; P53779; purified JNK3 kinase activity, HTS; inhibition, % at 8 µM; 0.61% of 60,000 active; AID 746; in the data active means inhibition above about 17%;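 further: 0% = DMSO and 100% = reference inhibitor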
# Target sequence (P53779 whole entry, looked up): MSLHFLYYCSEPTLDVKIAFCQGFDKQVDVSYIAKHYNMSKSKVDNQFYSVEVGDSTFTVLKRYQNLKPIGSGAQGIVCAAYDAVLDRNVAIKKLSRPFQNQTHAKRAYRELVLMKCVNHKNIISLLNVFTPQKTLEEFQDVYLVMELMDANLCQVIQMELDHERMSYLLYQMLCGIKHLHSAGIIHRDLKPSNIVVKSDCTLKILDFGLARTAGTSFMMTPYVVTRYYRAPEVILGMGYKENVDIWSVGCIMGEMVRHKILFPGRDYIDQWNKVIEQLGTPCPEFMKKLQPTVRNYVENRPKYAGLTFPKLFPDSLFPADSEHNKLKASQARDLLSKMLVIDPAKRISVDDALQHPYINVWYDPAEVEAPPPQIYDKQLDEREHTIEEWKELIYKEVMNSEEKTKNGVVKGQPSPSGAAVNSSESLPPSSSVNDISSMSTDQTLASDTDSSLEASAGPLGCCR
# AP ELISA ortho: alternative pathway complement inhibition, orthogonal assay | Human serum alternative complement pathway, LPS-coated ELISA, C3 deposition; tested in compound mixtures | inhibition, % at 5 µM | 0.08% of 62,000 active | AID 1235;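 active means inhibition above 30% in each of the two pooled mixtures holding the compound, so the lower value exceeds 30%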;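 further: 0% = serum in Mg-EGTA without compound and 100% = EDTA serum blank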
#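 Test system: human serum alternative complement pathway, C3 deposition on LPS-coated wells; also added: Plate-bound LPS; doses: 5 µM per compound in ten-compound mixtures; schedule: 1 h at 37 °C; detection: Anti-C3 ELISA, OD 450 nm; evaluation: percent inhibition of C3 deposition onto LPS; repeats: two pool placements per compound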
# An asterisk follows results filed as active; / = not tested or not shown. This is a sample that favours compounds with a hit; in the whole collection about 1.1% have one here.
SMILES,HEK293 NFkB inh,MT1-MMP txn act,Her2 expr inh,JNK3 blocker,AP ELISA ortho
O=C(Nc1ccc(S(=O)(=O)N2CCOCC2)cc1)c1ccc(Cl)cc1,18.7,1.1,94.7,-3.2,5.3
O=C(Nc1cnc2ccccc2c1)N1CCCCC1,-27.9,1,120.8,7.8,-3.0
CCOC(=O)N1CCN(C(=O)CSCc2nc(-c3ccccc3C)oc2C)CC1,-1.5,1,-23.3*,6.7,-1.4
CC(C)(C)OC(=O)NCCc1nnc(S(=O)(=O)Cc2ccc(Cl)cc2Cl)o1,17.4,1.1,-16.0*,1.9,9.9
Cc1ccc(-c2csc3ncnc(Sc4nnc(CN5CCCCCC5=O)o4)c23)cc1,33.5,/,-25.4*,10.7,4.1
Cc1ccc2c(c1)c1c(n2C)-c2[nH]ncc2CC1,/,1.5,/,/,/
O=C(Nc1cccc(C(=O)N2CCOCC2)c1)NC1CCCCC1,18.4,1.1,-21.8*,-3.4,14.3
CCC(=O)Nc1cc(NC(=O)CSc2ncc(-c3ccc(F)cc3)n2Cc2ccco2)ccc1C,-6.4,2.1*,89.2,7.7,0.0
CCn1cc(S(=O)(=O)CC(=O)N2CCc3ccccc32)c2ccccc21,9.7,/,1.6*,-4.9,12.0
NC(=O)C1(N2CCCCC2)CCN(C(=O)c2cccs2)CC1,0.9,1.1,127.0,10.0,2.5
O=C(C1CC(=O)N(c2ccccc2)C1)N1CCN(C2=NS(=O)(=O)c3ccccc32)CC1 (configuration not stated),11.9,1.3,86.8,-2.1,11.5
CCOC(=O)c1[nH]c2c(c1C)C(=O)CC(c1ccc(OC)c(OC)c1)C2 (configuration not stated),20.0,/,88.3,/,17.1
Cc1ccc(-n2nc(-c3cccs3)cc2C(=O)NCC2CCCO2)c(C)c1 (configuration not stated),20.8,1.1,73.4,1.5,3.7
Cn1c(C(=O)NCc2ccco2)cc2c(=O)[nH]c3ccccc3c21,14.3,1,84.4,46.9*,-4.7
Cc1nnc(SCC(=O)N2CCC(C(=O)Nc3nccs3)CC2)n1Cc1ccccc1,10.5,1,97.6,1.4,-2.6
Cc1c(CCC#N)c(N2CCCCC2)n2c(nc3ccccc32)c1C#N,/,1.1,181.6,0.3,/
CCc1nc(C)ccc1OCC(=O)O,5.7,1.1,141.5,4.8,-2.2
Cc1ccccc1-n1nc2c(c1NC(=O)c1cc3ccccc3oc1=O)CS(=O)(=O)C2,12.1,1.1,1.1*,/,8.6
O=S(=O)(C/C(=C/CO)S(=O)(=O)c1ccccc1)c1ccccc1,18.0,0.6,-21.3*,-2.1,5.9
CCOC(=O)c1ccc(N=c2sc(C(=O)OC)cc(=O)n2Cc2ccco2)cc1,12.0,0.8,2.9*,1.8,7.4
COC(=O)C(C#N)c1nc2ccccc2nc1N1CCN(Cc2ccc3c(c2)OCO3)CC1 (configuration not stated),10.0,1,66.5,1.3,9.8
Cc1ccc(/C=N/c2sc3c(c2C#N)CCC3)s1,-59.1,2.3*,66.0,/,5.5
CCC(=NCCc1ccccc1)C1=C(O)CCC1=O,-6.7,1.2,94.9,2.0,6.5
CCOC(=O)c1ccc(NC(=O)N2CC(C)OC(C)C2)cc1 (configuration not stated),5.4,2*,115.1,3.8,5.9
O=C1c2ccccc2-c2onc3ccc(NCCCn4ccnc4)c1c23,0.3,/,87.2,37.6*,8.6
SMILES,HEK293 NFkB inh,MT1-MMP txn act,Her2 expr inh,JNK3 blocker,AP ELISA ortho
CC(C)Cn1c(=O)c(C(=O)Nc2cnccn2)c(O)c2ccccc21,20.5,1.1,34.2,7.0,0.5
Oc1ccc(N=Cc2ccc(-c3cccs3)s2)cc1,29.7,1,-22.4*,-7.8,-1.2
O=C(CS(=O)(=O)Cc1ccccc1)N1CCN(c2cccc(C(F)(F)F)c2)CC1,-8.0,1.1,120.0,-1.4,22.8
COc1ccc(-n2nnnc2S(=O)(=O)CC(=O)N2CCCCC2)cc1,16.9,0.3,-29.4*,-1.6,19.7
Cc1cc(C)c(O)c(-c2cc(C(=O)Nc3ccc(S(=O)(=O)N4CCOCC4)cc3)[nH]n2)c1,5.7,0.9,-11.2*,-7.2,6.1
Cn1c(=O)c2c(nc(Oc3ccccn3)n2C)n(C)c1=O,-11.4,1.2,96.2,-12.1,-6.4
c1ccc(-c2cc3n(c2)CCc2ccccc2-3)cc1,/,2.6*,/,/,/
Oc1c(C(Nc2nc3ccccc3s2)c2ccco2)ccc2cccnc12 (configuration not stated),70.9*,1,34.2,-1.0,-4.3
Cc1ccc(CNC(=O)CSc2nnnn2C)cc1,/,1.1,/,/,/
Cc1sc(/N=C/c2ccccc2O)c(C#N)c1C,/,2*,/,/,/
CC(C)C(=O)NC(c1ccco1)c1ccc2cccnc2c1O (configuration not stated),20.1,/,49.7,-9.0,-4.4
COc1cccc(CNC(=O)C2CCN(S(=O)(=O)c3cnc[nH]3)CC2)c1,15.9,1.1,145.2,3.0,8.2
CC1(C)Cc2c(sc3ncn4nc(-c5ccco5)nc4c23)CO1,/,1.1,105.6,6.5,16.5
O=C(Nc1ccc(Cl)cc1)Nc1ccc2c(c1)N1CCN=C1S2,-3.7,1.3,-8.2*,1.4,-10.3
CCC(Sc1nc2cc3c(cc2c(=O)n1Cc1ccco1)OCO3)C(=O)Nc1cccc(OC)c1 (configuration not stated),16.7,0.9,-16.9*,/,11.3
Oc1ccccc1CNc1cnc2ccccc2c1,/,2.1*,/,/,/
COc1ccc(-c2nnc(SCC(=O)Nc3cc(F)ccc3C)o2)cc1,3.9,1.2,91.3,-1.4,18.3
COc1ccccc1-c1cc(C(F)(F)F)nc(S(=O)(=O)CCCC(=O)N2CCCCC2C)n1 (configuration not stated),24.6,0.9,-17.1*,-1.9,3.5
COc1ccc(C2CC(c3c(Cl)cccc3Cl)n3nc(N)nc3N2)cc1 (configuration not stated),12.7,1.1,82.0,-1.0,13.7
O=C(O)c1ccc2c3c(ncnc13)-c1ccccc1C2=O,-2.2,1,-15.9*,-11.9,7.4
COc1ccc(C(C)=O)cc1COC(=O)c1c(C)noc1C,7.6,1,61.4,23.7*,1.5
CCn1c(CN2CCCCCC2=O)nnc1SCc1cnc(-c2ccccc2)s1,10.8,1.1,74.2,0.7,3.7
COc1ccccc1NC(=O)c1sc2nc(-c3ccco3)ccc2c1N,1.3,1.1,-0.3*,7.6,-10.4
O=c1oc2ccccc2n1CSc1nc2ccccc2s1,-15.8,2.1*,74.8,1.3,0.7
OC(CN1CCN(c2cccc(C(F)(F)F)c2)CC1)c1c[nH]c2ccccc12 (configuration not stated),12.1,1.3,-22.4*,-0.9,10.5
SMILES,HEK293 NFkB inh,MT1-MMP txn act,Her2 expr inh,JNK3 blocker,AP ELISA ortho
CCOc1cc(S(=O)(=O)NCCc2cccc(C)c2)c(OCC)cc1-n1cnnn1,10.2,1.2,3.6*,0.0,8.2
CCOC(=O)C1=C(C)N=c2s/c(=C3\C(=O)Nc4ccccc43)c(=O)n2C1c1ccc2c(c1)OCO2 (configuration not stated),4.0,1.1,80.8,-4.3,7.5
CCCOc1nc2c(c(=O)n(C)c(=O)n2C)n1CCC,11.2,1.1,117.2,/,16.6
COc1cccc2cc(C(=O)NCc3ccccn3)c(=O)oc12,/,2.1*,/,/,/
CC(C)c1nnc(NC(=O)c2c(O)c3cccc4c3n(c2=O)CCC4)s1,45.9*,0.8,38.9,-2.5,-13.5
CCc1ccc(O)c(N=Cc2ccccc2O)c1,17.1,1.2,72.4,-8.1,18.8
COc1cc2c(cc1NC(=O)C(C)OC(=O)C1CC(=O)N(Cc3ccco3)C1)oc1ccccc12 (configuration not stated),/,2.1*,/,/,/
CCOC(=O)CSc1nnc(-c2ccc(NS(=O)(=O)c3ccc(C)cc3)cc2)o1,16.5,1,-1.4*,-6.7,-1.4
CCC(Sc1nc2cc3c(cc2c(=O)n1Cc1ccco1)OCO3)C(=O)Nc1ccccc1OC (configuration not stated),16.6,0.9,20.2,/,2.9
N#Cc1ccc(-c2ccco2)nc1SCc1ccccc1,15.2,1,-0.7*,-1.2,6.2
COc1ccc(C(=O)N2CCN(c3nnnn3-c3ccccc3)CC2)cc1OC,3.4,1.1,106.1,-1.5,5.4

# High-throughput results as filed in PubChem BioAssay.
